Assay outcomes from PubChem.
A selection: hits, their analogues and other compounds. The true share with any hit is near 2.1%.
p-CIP stab down – lowers stability of the mouse p/CIP coactivator protein; Q05BA5; F442A p/CIP-EGFP cells, EGFP fluorescence, 16 h; decrease of EGFP signal, % at 10 µM; 290,000 tested, 0.01% active; AID 1984;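 active = EGFP signal decrease of at least 30% at 10 µM or well 3 SD below plate mean, unless failing retest; inactive = the rest, including hits failing retest or dose response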
Runt-CBFb FRET – Runt domain-CBFb interaction inhibition | Q01196+Q13951 | Cerulean-Runt/Venus-CBFb FRET ratio 530/480, 1 h | inhibition, % at 20 µM | 220,000 tested, 0.46% active;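 active = inhibition over about 50% at 20 µM in the single-dose screen, limit read from the data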;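 note: 0% = DMSO wells and 100% = excess unlabeled CBFb competitor control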
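Measured by: fluorescence energy transfer, 422 nm excitation, 530/480 nm emission; Assay system: Cerulean-Runt domain; Medium: Tris pH 7.5 buffer with BSA; Measure: loss of energy transfer signal; Controls: 5 µM unlabeled CBFb as full-inhibition high control; Incubation: protein complex preformed 1 h, compound exposure 1 h, room temperature, dark.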
RanGTP-Imp inh – inhibitors of RanGTP-importin-beta interaction, primary screen, biochemical, FRET, CFP-Ran, YFP-importin-beta, homogeneous. inhibition, % (test concentration not listed). 300,000 tested, 1.1% active. cell-free CFP-Ran/YFP-importin-beta FRET ratio;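 active = more than half of the replicate wells show a fall in the fluorescence ratio signal beyond about 16%, limit read from the data, passing the limit was not always enough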;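 note: 0% = DMSO wells and 100% = Ran loaded with GDP instead of GTP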
Runt-SMMHC FRET – blocks binding of human RUNX1 Runt domain to CBFb-SMMHC | Cerulean-Runt/Venus-CBFb-SMMHC FRET ratio 530/480, 1 h | 220,000 tested, 0.74% active | Q01196+Q13951 | inhibition, % at 20 µM;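 active = mean inhibition across duplicate retests at 20 µM reaching about 50%, limit read from the data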;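 note: 0% = DMSO wells and 100% = wells with excess untagged CBFb-SMMHC; inhibitors lower the FRET ratio by blocking Runt binding to CBFb-SMMHC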
Pemphigus Ab inh – blocks pemphigus antibody binding to human desmoglein-3. P32926. DSG3-coupled beads, scFv-anti-DSG3-GFP binding, flow cytometry; hits give low values. binding (percent of control), % at 10 µM. 310,000 tested, 0.48% active. AID 588358;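 active = binding more than 3 SD below its plate's average and above zero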;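 note: hits lower antibody fragment binding to DSG3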
Hck-Nef inh – human Hck-Nef kinase inhibition. Recombinant Hck-YEEI plus Nef, Z-Lyte FRET kinase assay. inhibition, % at 20 µM. 220,000 tested, 0.68% active. AID 463187;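 active = Hck-Nef kinase inhibition above about 50%, limit read from the data; inactive = inhibition below that limit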;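 note: 0% = DMSO with Hck plus Nef and 100% = Hck alone without Nef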
An asterisk follows results filed as active; ? = inconclusive; · = no result shown.

SMILES	p-CIP stab down	Runt-CBFb FRET	RanGTP-Imp inh	Runt-SMMHC FRET	Pemphigus Ab inh	Hck-Nef inh
CC1(C(=O)N2CCC(CO)(Cc3cccc(C(F)(F)F)c3)CC2)CC1	-6.0	·	1.2	·	97.5*	·
COc1cccc(/C=N/NC(=O)Cn2cnc3c2c(=O)n(C)c(=O)n3C)c1OC	7.1	0.3	2.1	-1.8	107.5	17.7
Cc1ccc(NC(=O)c2nc[nH]c2C(=O)N2CCN(C(=O)OC(C)(C)C)CC2)cc1	·	·	·	·	97.5	·
Cc1cccc(OCC(=O)Nc2nccs2)c1C	-6.1	·	0.8	·	107.2	·
N#Cc1c2ccc(O)cc2n2ccccc12	2.7	20.3	19.2*	86.3*	91.9	-78.7
O=C(NCc1ccco1)c1cnn2c1NC(c1ccccc1)CC2C(F)(F)F (configuration not stated)	-1.0	-2.3	-5.3	-6.8	100.2	1.2
CCN(CC)c1ccc2cc(-c3nc(-c4ccc(OC)cc4)cs3)c(=O)oc2c1	-750.5	19.7	·	61.6*	·	-9.8
Cc1cc(C)n2nc(C(=O)OCC(=O)c3cc(C)n(CC4CCCO4)c3C)nc2n1 (configuration not stated)	-12.2	1.3	-0.2	-0.7	102.4	17.2
CCCCCCn1c(COc2ccccc2F)nnc1SCC(=O)NC1CCS(=O)(=O)C1 (configuration not stated)	·	·	·	·	99.2	·
COc1ccc(/C=C(/C(=O)c2cccs2)N2C=CC=CC2=C(C#N)C#N)cc1	-14.4	45.6	21.8*	28.0	105.9	-0.9
CCOc1ccc(NC(=O)CN(C)S(=O)(=O)c2ccc3c(c2)CCC(=O)N3)cc1	-11.4	1.6	0.4	59.7*	85.1	7.9
CC1(c2ccccc2)NC(=O)N(CC(=O)N2CCN(S(=O)(=O)c3cccc(C(F)(F)F)c3)CC2)C1=O (configuration not stated)	·	·	·	·	115.5	·
CCCC1C2CN(C(C)C)CC=C2C(C#N)=C(N)C1(C#N)C#N (configuration not stated)	-14.8	11.7	88.6*	40.3	·	27.9
Cc1ccc(OCC(=O)c2c(O)c3ccccc3oc2=O)cc1C	-6.9	-1.8	-2.4	27.6	105.0	-0.4
CCOC(CCNC(=O)c1cn(CC(C)C)c(=O)c2c1c1ccccc1n2C)OCC	-2.2	·	0.7	·	90.1	·
Cc1cc2nc3c(=O)[nH]c(=O)[nH]c3nc2c([N+](=O)[O-])c1N	-55.6	-48.6	·	-235.7	34.8*	32.9
CN(C)c1ccc(/C=c2/sc3n(c2=O)NC2(c4ccccc4)N(C)C(=O)N(C)C2(c2ccccc2)N=3)cc1 (configuration not stated)	-1.5	-12.3	20.4*	-42.6	·	-19.9
CC(C)NC(=O)C(c1ccc(F)cc1)N(C(=O)CCC(=O)Nc1ccccn1)c1cccc(F)c1 (configuration not stated)	-19.6	·	-3.6	·	112.7	·
CCc1cc(=O)[nH]c(SCC(=O)Nc2ccc3c(c2)OCCO3)n1	·	·	-1.0	·	100.3	·
COc1ccc(CCNC(=O)c2cc3c(=O)n4ccccc4nc3n(C3CCCCC3)c2=N)cc1	-2.2	·	63.4*	·	93.8	·
Cc1nnc(-c2ccccc2)nc1N(C)C	20.3	0.6	?	-4.8	96.9	-1.7
Cc1cccn2c(=O)c3cc(S(=O)(=O)c4ccccc4)c(=N)n(Cc4cccnc4)c3nc12	4.4	·	139.2*	·	111.5	·
O=C(Nc1cccc(Cl)c1N1CCOCC1)c1cccnc1Cl	-3.1	0.9	7.0	0.3	111.0	17.0
Cc1cccc(C)c1OCc1nnc(SCC(=O)Nc2nccs2)n1-c1ccccc1	-1.3	-2.3	4.3	-0.5	34.1*	0.6
CC(C)(C)c1ccc(OCC(=O)N(Cc2cccs2)C2CCS(=O)(=O)C2)cc1 (configuration not stated)	-1.1	·	-2.0	·	102.4	·
SMILES	p-CIP stab down	Runt-CBFb FRET	RanGTP-Imp inh	Runt-SMMHC FRET	Pemphigus Ab inh	Hck-Nef inh
O=c1[nH]c(=S)[nH]c2nc(-c3cccs3)cc(C(F)(F)F)c12	27.3	·	-2.4	·	71.3*	·
Cc1cc(C)n2c(=S)[nH]nc2n1	1.6	11.0	0.9	59.3*	92.5	-2.8
COC(=O)c1cc2c(-c3ccccc3)cc3ccccn3c-2c1C(=O)OC	-7.6	37.8	-1.2	53.7*	105.1	0.8
COC(=O)C1=C(C)NC2=C(C(=O)CC(C)(C)C2)C1c1cccc(C)n1 (configuration not stated)	15.0	35.1	9.2	86.7*	99.8	21.6
C/C=C/C=C/[C@H]1Cc2cc(O)cc(O)c2O1	7.3	3.9	22.0*	-22.4	·	44.9
CCC(=O)c1ccc(OCC(=O)Nc2ccc3c(c2)OCCO3)cc1	·	·	·	·	-3.4*	·
Cc1cc(=O)oc2cc(OC(=O)c3nn(C(C)C)c(=O)c4ccccc34)ccc12	-1.5	41.7	2.2	89.9*	·	19.1
CC(=O)N1c2ccc(S(=O)(=O)N3CCC(C(=O)NCc4ccc(C)cc4)CC3)cc2CC1C (configuration not stated)	-11.2	·	?	·	98.4	·
CCn1c2ccccc2c2cc([N+](=O)[O-])ccc21	-8.5	-2.9	-1.2	-2.3	109.6	17.0
CCn1c(SCc2nc(-c3ccccc3)no2)nnc1-c1ccco1	0.9	-1.4	-0.7	0.3	98.0	1.2
COc1ccc(-n2ccc(=O)c(C(=O)Nc3ccc(S(=O)(=O)Nc4nccs4)cc3)n2)cc1	1.2	·	-0.6	·	49.0*	·
Cc1cc(C)cc(NC(=O)Cn2ncn3c(cc4ccccc43)c2=O)c1	4.6	3.0	-4.7	-6.0	81.6*	-1.0
COc1cnc(SCCC(F)=C(F)F)[nH]c1=O	0.9	1.1	1.7	3.6	100.8	21.2
CCOC(=O)c1ccc(-c2ccc(/C=N/NC(=O)c3cncc(Br)c3)o2)cc1	-20.1	-6.3	-4.4	-53.8	75.4*	9.3
Cc1cccn2c(=O)c3cc(C#N)c(=NC(=O)c4ccccc4)n(Cc4ccco4)c3nc12	·	·	110.5*	·	109.8	·
COc1cc(C2C(C#N)=C(N)Oc3cc(N)ccc32)cc(OC)c1OC (configuration not stated)	1.4	35.1	·	81.2*	110.4	4.5
CC(=O)Nc1cccc(-c2csc(Nc3ccccn3)n2)c1	4.3	0.3	1.2	-5.9	70.0*	-0.2
CCOC(=O)CSc1nc2cc(C(=O)OC)ccc2c(=O)n1CCN1CCOCC1	3.6	-4.5	0.5	-1.8	102.3	0.6
CCCCC(=O)NN(C)c1nc(-c2ccccc2)nnc1C(F)(F)F	-2.5	-1.0	2.6	-2.2	104.7	-14.4
Cc1nn(S(=O)(=O)c2ccc(F)cc2)c(C)c1S(=O)(=O)N1CCCCC1	-6.3	·	1.2	·	95.5	·
Cc1sc(NC(=O)COc2ccccc2)c(C#N)c1-c1ccccc1	6.3	1.2	1.5	0.1	82.3	1.1
